# MT stabilizer: microtubule stabilizers in HeLa cells. hit rate 0.83% among 200,000. HeLa tubulin immunostaining HCS, 24 h; share of cells brighter than vehicle mean+2SD. % tubulin-high responders, % at 10 µM. AID 2205;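 active = plate Z-score above 3 for both tubulin-high and condensed-nucleus cell shares, with cell loss under 80%, at 10 µM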;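 also: anti alpha tubulin signal scored within the nucleus-defined area of each cell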
# IEC-6 tox: IEC-6 cytotoxicity, counter-screen for KLF5 inhibitors | luminescence viability | hit rate 0.78% among 290,000 | inhibition, % at 5 µM; in the data active = inhibition above about 22%;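 also: 0% = plate median of test compound wells and 100% = cytotoxic reference compound wells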
# Ba/F3 V617F tox: loss of viability in JAK2V617F-driven Ba/F3 cells; Ba/F3 EpoR-JAK2V617F viability, ATP luminescence; inhibition, % at 5.6 µM; hit rate 1.1% among 220,000; AID 1446;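 active = inhibition above the campaign mean plus 3 SD over all tested compounds, cut at about 24% in these data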;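 also: cytokine-independent growth of Ba/F3 cells driven by EpoR plus mutant JAK2; 0% = DMSO-treated cells and 100% = JAK inhibitor I control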
# bCat nuc transl: alters nuclear translocation of beta-catenin in HeLa cells; immunofluorescence imaging; nuclear translocation activity, % at 5 µM; hit rate 0.3% among 190,000; AID 1665;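 active = nuclear translocation activity above 50% at 5 µM, with a well cell count of 50 or more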;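 also: per-cell ratio of nuclear to cytoplasmic median beta-catenin stain intensity; plate controls were DMSO negative control for no effect and GSK-3 inhibitor IX positive control for full effect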
#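 Assay system: human HeLa cells, native beta-catenin; doses: 5 µM primary, 0.02–20 µM confirmation; incubation: compound treatment 24 h, 37°C, 5% CO2; technique: fluorescence imaging of beta-catenin antibody stain plus DAPI; measure: % activation, nuclear-to-cytoplasmic median beta-catenin signal ratio per cell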
# BaF3 tox: counter-screen for JAK2V617F inhibitors: parental Ba/F3 viability inhibitors; CellTiter-Glo ATP luminescence; inhibition, % at 5.6 µM; hit rate 1.1% among 220,000;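 active = inhibition above a per-campaign cutoff, the mean inhibition of all tested compounds plus 3 SD, cut at about 27% in these data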;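 also: 0% = DMSO wells and 100% = JAK Inhibitor I control wells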
# APP 5UTR inh: APP translation inhibition; hit rate 0.82% among 190,000; SH-SY5Y APP 5'UTR-luciferase reporter, luminescence; inhibition, % at 2 µM;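 active = inhibition above a set limit, derived from the sample mean plus 3 SD, cut at about 45% in these data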
# * marks the source's active call; other numbers are inactive results; / = no result shown. Hits are enriched below; roughly 2.2% of the tested compounds scored in any of these assays.
SMILES,MT stabilizer,IEC-6 tox,Ba/F3 V617F tox,bCat nuc transl,BaF3 tox,APP 5UTR inh
O=S(=O)(Nc1cc(Sc2cccc3cccnc23)c(O)c2ccccc12)c1ccccc1,3.1,98.1*,-1.4,-0.1,2.8,74.9*
Cc1ccc(S(=O)(=O)Nc2ccc(O)c(Sc3ncn[nH]3)c2)cc1,2.1,-0.1,-2.3,0.2,11.8,-1.8
COc1cc(-c2noc(C)c2/C=C/c2ccc(C(=O)O)cc2)cc(OC)c1OC,/,-5.0,/,/,/,/
COc1ccc2oc(=O)c(-c3csc(Nc4ccc(O)cc4)n3)cc2c1,2.3,5.2,60.0*,7.0,28.0*,7.5
O=C(N/N=C/c1ccc(F)cc1)c1ccc(OCc2ccccc2)cc1,/,-5.8,4.1,0.0,49.4*,/
CC(=O)N=c1sccn1CC(O)c1ccc(Br)cc1 (stereo not given),/,11.6,/,/,/,/
COc1ccc(C(=O)C(CN2CCOCC2)c2ccccc2)cc1 (stereo not given),4.4,7.6,90.1*,/,41.8*,89.7*
COc1ccc2cc(C(=O)N3CCCC(Nc4ccc(F)cc4)C3)n(C)c2c1 (stereo not given),/,2.6,/,/,/,/
N/C(=N/O)c1ccccc1N1CCC(Cc2ccccc2)CC1,4.8,-7.9,71.7*,1.7,68.7*,-44.8
COc1cccc(/C=N/n2c(-c3n[nH]c4c3CCC4)n[nH]c2=S)c1O,5.4,-0.1,2.6,0.6,3.0,-14.1
COc1ccc(CCNc2nc(C)nc3c2oc2ccccc23)cc1OC,1.9,12.1,1.5,12.0,18.2,-19.6
C(C#CCCCCCCCCC[n+]1ccccc1)#CCCCCCCCCC[n+]1ccccc1,/,51.0*,/,/,/,/
Cc1ccc2[nH]c3c(N4CCc5ccccc5C4)ncnc3c2c1,3.2,16.6,44.1*,-0.7,49.1*,-9.9
COc1ccc(/C=N/NC(=O)c2ccccc2O)cc1Cn1cc([N+](=O)[O-])cn1,/,-5.0,-2.9,1.2,-1.6,/
C/C(=N\NC(=O)c1nnn(-c2nonc2N)c1CN1CCCCC1)c1ccccc1O,/,-5.0,/,/,/,/
O=C(Nc1cc(Cl)c(Cl)cc1Cl)c1cccnc1,/,6.5,/,/,/,/
CC[n+]1c(/C=C/c2ccc(OC)c(OC)c2)ccc2ccccc21,/,0.3,/,/,/,/
CC(C)(C)c1ccc(/C=N/Nc2ccc(C(=O)O)cc2)cc1,3.2,24.2*,6.1,-0.9,0.8,-55.3
O=C(CSc1nnc(-c2ccncc2)n1-c1ccccc1)NC1CC1,/,0.3,/,/,/,/
CCc1nc(N2CCN(Cc3ccc4c(c3)OCO4)CC2)c2oc3ccccc3c2n1,48.2*,6.8,3.7,115.5*,5.5,16.6
CC[n+]1c(/C=C/Nc2ccccc2)oc2ccccc21,2.8,1.6,3.7,4.7,11.7,12.7
COc1ccc(S(=O)(=O)n2cnc3ccccc32)cc1OC,/,-4.3,/,/,/,/
CCCOc1ccc2nc(NC(=O)OC)[nH]c2c1,6.8,81.2*,77.9*,/,74.7*,85.9*
C=C1C(=O)[C@@]23[C@H](O)C[C@@H]4C(C)(C)CC[C@H](O)[C@]4(C)[C@@H]2C[C@H](O)[C@@H]1[C@H]3O,5.0,-3.6,62.1*,/,73.4*,33.4
O=C1/C(=C/c2cccnc2)CCC/C1=C\c1cccnc1,29.3*,2.8,-3.0,-2.5,-5.9,94.9*
SMILES,MT stabilizer,IEC-6 tox,Ba/F3 V617F tox,bCat nuc transl,BaF3 tox,APP 5UTR inh
CCCOc1cccc(C(=O)NCCNC(=O)c2ccco2)c1,/,-5.8,/,/,/,/
Cc1cccnc1NC(=O)CCNS(=O)(=O)c1ccc2c(c1)c(=O)n(C)c(=O)n2C,1.8,-1.1,1.5,2.9,2.8,-8.1
CCC(C)c1ccc(NC(=O)C2CCCN(c3ncccn3)C2)cc1 (stereo not given),35.7*,3.0,-0.8,1.9,1.6,-17.8
Cc1ccc(N2CC(C(=O)NCCS(=O)(=O)N3CCN(c4ccccc4)CC3)CC2=O)cc1C (stereo not given),/,-7.8,/,/,/,/
COc1ccc2c(c1)C1C=CCC1C(c1cc3c(cc1Br)OCO3)N2 (stereo not given),38.5*,-1.4,-6.2,/,4.6,4.1
O=C(NC(=S)Nc1ccc(Cl)cn1)C(c1ccccc1)c1ccccc1,36.0*,0.4,2.6,0.8,4.2,-15.6
Fc1ccc(F)c(CNc2ncnc3cc(Cl)ccc23)c1,/,9.5,/,/,/,/

# Source: PubChem (several laboratories)
